Test results published in ChEMBL document CHEMBL4673249, “Anticancer Effects of Honokiol via Mitochondrial Dysfunction Are Strongly Enhanced by the Mitochondria-Targeting Carrier Berberine” (J Med Chem, 2020).
Calls of active or inactive are those of the source. The calls are words filed in the database; no cut-off is given here.

Tests used:
[1] = tested on: HepG2; assay: Induction of apoptosis in human HepG2 cells assessed as late apoptotic cells at 4 uM after 24 hrs in presence of z-VAD-fmk by annexin V/propidium iodide staining based flow cytometric analysis (reference value: 6.21%); assay type: functional
[2] = tested on: HepG2; assay: Induction of morphological changes in human HepG2 cells assessed as effect on number of vacuoles at 3 uM after 24 hrs in presence of z-VAD-fmk by microscopic analysis; assay type: functional, cell-based
Procedure, shortened: (§1)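 HepG2 cells preincubated with or without z-VAD-fmk (20 μM, 2 h), then treated with 3 μM compound. Vacuole number and size judged from optical microscopy images.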

[3] = tested on: HepG2; assay: Induction of mitochondrial dysfunction in human HepG2 cells assessed as dispersive puncta formation at 2 to 4 uM after 12 hrs by calcein-AM staining based fluorescence microscopic analysis; assay type: functional, cell-based; conditions: dose 2-4 µM
Procedure, shortened: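 HepG2 cells in glass-bottom plates treated for 12 h. Co-loaded with 1.5 μM calcein-AM and 5 mM CoCl2 in DMEM at 37 °C for 20 min; CoCl2 quenches cytosolic calcein. Washed three times with PBS and imaged by fluorescence microscopy through a 525-nm bandpass filter.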

[4] = tested on: HepG2; assay: Induction of apoptosis in human HepG2 cells assessed as accumulation of AIF in cytoplasm at 4 uM after 24 hrs by immunofluorescence assay; assay type: functional, cell-based
Procedure, shortened: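 HepG2 cells in glass-bottom dishes given 4 μM for 24 h. Fixed in methanol:acetone (1:1) for 10 min, blocked with 5% BSA for 1 h at room temperature. Anti-AIF antibody applied overnight at 4 °C, then Alexa Fluor 594 secondary; nuclei stained with DAPI. Imaged by confocal microscopy.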

[5] = tested on: PC-3; assay: Induction of morphological changes in human PC3 cells assessed as accumulation of cytoplasmic vacuoles at 4 uM after 24 hrs by optical microscopic method; assay type: functional, cell-based
Procedure, shortened: (§2)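 Cells grown at 37 °C, 5% CO2 in media with 10% FBS and penicillin/streptomycin, then treated with compound. Cytoplasmic vacuoles judged by optical microscopy. Time course at 4 μM, or 10 h exposure across increasing concentrations.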

[6] = tested on: HepG2; assay: Induction of mitochondrial dysfunction in human HepG2 cells assessed as […] at 1 to 4 uM after 24 hrs by JC-1 staining based flow cytometric analysis; assay type: functional, cell-based; conditions: dose 1-4 µM
[7] = tested on: A2780; assay: Antiproliferative activity against human A2780 cells assessed as reduction in cell viability after 48 hrs by MTT assay; assay type: functional, cell-based; conditions: A2780, 48 h
Procedure, shortened: (§3)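 Cell lines grown at 37 °C in 5% CO2: A2780, A549, HL7702 and PC3 in RPMI 1640; HT29 in McCoy's 5A; HepG2 and PANC-1 in DMEM; all media with 10% FBS and penicillin/streptomycin. Cells seeded and left overnight, then exposed to compound for 48 h. MTT (5 mg/mL solution) added for 4 h at 37 °C, formazan dissolved in DMSO, absorbance read at 570 nm. IC50 taken from viability; run in triplicate.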

[8] = tested on: HepG2; assay: Induction of apoptosis in human HepG2 cells assessed as viable cells at 4 uM after 24 hrs in presence of z-VAD-fmk by annexin V/propidium iodide staining based flow cytometric analysis (reference value: 92.8%); assay type: functional; conditions: read-out: Activity
[9] = tested on: HepG2; assay: Induction of cell death in human HepG2 cells at 3 uM after 24 hrs in presence of CQ by MTT assay; assay type: functional, cell-based
Procedure, shortened: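 HepG2 cells given 3 μM for 24 h together with CQ (10 μM) or 3-MA (1 mM). Viability measured by MTT with absorbance read at 570 nm.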

[10] = tested on: HepG2; assay: Induction of apoptosis in human HepG2 cells assessed as late apoptotic cells at 2 uM after 24 hrs by annexin V/propidium iodide staining based flow cytometric analysis (reference value: 3.22%); assay type: functional
[11] = tested on: HepG2; assay: Induction of mitochondrial dysfunction in human HepG2 cells assessed as increase in MPTP opening at 1 to 4 uM after 24 hrs by JC-1 staining based flow cytometric analysis; assay type: functional, cell-based; conditions: dose 1-4 µM
[12] = tested on: HepG2 (Homo sapiens); assay: Induction of morphological changes in human HepG2 cells assessed as accumulation of cytoplasmic vacuoles at 4 uM after 24 hrs by optical microscopic method
[13] = tested on: HepG2; assay: Induction of morphological changes in human HepG2 cells assessed as effect on size of vacuoles at 3 uM after 24 hrs in presence of z-VAD-fmk by microscopic analysis; assay type: functional, cell-based; procedure, shortened: as §1
[14] = tested on: HepG2; assay: Induction of apoptosis in human HepG2 cells assessed as early apoptotic cells at 2 uM after 24 hrs by annexin V/propidium iodide staining based flow cytometric analysis (reference value: 1.29%); assay type: functional
[15] = tested on: HT-29; assay: Antiproliferative activity against human HT29 cells assessed as reduction in cell viability after 48 hrs by MTT assay; assay type: functional, cell-based; conditions: HT-29, 48 h; procedure, shortened: as §3
[16] = tested on: HepG2; assay: Induction of morphological changes in human HepG2 cells assessed as accumulation of cytoplasmic vacuoles at 4 uM after 24 hrs by optical microscopic method; assay type: functional, cell-based; procedure, shortened: as §2
[17] = Ratio of HN drug uptake to test compound drug uptake in human HepG2 cells at 5 uM after 12 hrs by HPLC analysis; assay type: ADME, cell-based; conditions: hepg2, 12 h
Procedure, shortened: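 HepG2 cells treated with 5 μM compound or honokiol for 12 h. Mitochondria isolated with a kit by centrifugation at 600g then 11000g, 4 °C, 10 min each. Whole-cell and mitochondrial drug measured by HPLC on a C18 column, methanol-0.1% acetic acid (80:20), at 265 nm (derivative) and 210 nm (honokiol). Run thrice.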

[18] = Drug localization n human HepG2 cells mitochondria by MitoTracker staining based confocal microscopic analysis; assay type: ADME
Procedure, shortened: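 HepG2 cells in glass-bottom dishes were exposed to compound, then stained with 150 nM MitoTracker Red CMXRos for 20 min. Compound's own blue fluorescence imaged against the red mitochondrial signal by confocal microscopy.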

[19] = tested on: HepG2; assay: Potency index, ratio of HN IC50 to test compound IC50 for antiproliferative activity against human HepG2 cells; assay type: functional
Procedure, shortened: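 MTT assay after 48 h drug exposure. Cells seeded overnight, MTT (5 mg/mL stock) added for 4 h at 37 °C, formazan dissolved in DMSO, absorbance read at 570 nm. IC50 taken from viability, repeated in triplicate, and the IC50 ratio calculated.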

[20] = tested on: HepG2; assay: Induction of mitochondrial dysfunction in human HepG2 cells assessed as decrease in mitochondrial membrane […] at 1 to 4 uM after 24 hrs by JC-1 staining based flow cytometric analysis; assay type: functional, cell-based; conditions: dose 1-4 µM
Procedure, shortened: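 HepG2 cells in 6-well plates treated for 24 h at 37 °C, then trypsinized. Stained with JC-1 at a final 2.5 μg/mL for 30 min, washed three times, resuspended in PBS and read by flow cytometry.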

[21] = tested on: PC-3; assay: Antiproliferative activity against human PC-3 cells assessed as reduction in cell viability after 48 hrs by MTT assay; assay type: functional, cell-based; conditions: PC-3, 48 h; procedure, shortened: as §3
[22] = tested on: HepG2; assay: Induction of cell death in human HepG2 cells at 3 uM after 12 hrs by MTT assay; assay type: functional, cell-based
[23] = tested on: A549; assay: Induction of morphological changes in human A549 cells assessed as accumulation of cytoplasmic vacuoles at 4 uM after 24 hrs by optical microscopic method; assay type: functional, cell-based
[24] = tested on: HepG2; assay: Induction of apoptosis in human HepG2 cells assessed as early apoptotic cells at 4 uM after 24 hrs in presence of z-VAD-fmk by annexin V/propidium iodide staining based flow cytometric analysis (reference value: 0.86%); assay type: functional

- IC50 [7]: 2220 nM
- IC50 [15]: > 5000 nM
- Ratio [17]: 2.5
- Drug uptake [18]: Active
- IC50 [21]: 2250 nM
SMILES: C=CCc1ccc(O)c(-c2ccc(OCCCCCc3c4[n+](cc5c(OC)c(OC)ccc35)CCc3cc5c(cc3-4)OCO5)c(CC=C)c2)c1.[I-]
- Activity [1]: 19.9%
- Activity [2]: inactive
- Activity [3]: Active
- Activity [4]: Active
- Activity [5]: Active
- Activity [6]: Active
- viability at 4 µM [8]: 73%
- Activity [9]: Active
- Activity [10]: 3.51%
- Activity [11]: Active
- Activity [12]: Active
- Activity [13]: inactive
- Activity [14]: 3.03%
- Activity [16]: Active
- Ratio IC50 [19]: 14.6
- Activity [20]: Active
- Activity [22]: Active
- Activity [23]: Active
- Activity [24]: 6.59%
